Values after ≈ are worked out from the molar mass of the structure shown.
Legend:
[1] = Kinetic aqueous solubility of the compound in pH 7.4 phosphate buffered saline incubated for 24 hrs under shaking condition by HPLC analysis; format: physicochemical; conditions: read-out: Kinetic_solubility
Procedure, shortened: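 Dry powder shaken 24 h at 25 °C in 0.1 M phosphate buffer, pH 7.4, then filtered through a 0.45 µm membrane. Concentration determined by HPLC against a standard of the compound in DMSO. Mean of three separate assays in triplicate.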

[2] = target: Tyrosine-protein kinase BTK (Homo sapiens, UniProt Q06187); test: Reversible inhibition of FAM-labeled peptide binding to full-length human N-terminal GST-tagged BTK (2 to 659 residues) expressed in baculovirus infected Sf21 insect cells at preincubated for 10 mins followed by FAM-labeled peptide addition and measured by off-chip mobility shift assay
Sequence of Tyrosine-protein kinase BTK (Q06187 whole entry, the tested form may be a part): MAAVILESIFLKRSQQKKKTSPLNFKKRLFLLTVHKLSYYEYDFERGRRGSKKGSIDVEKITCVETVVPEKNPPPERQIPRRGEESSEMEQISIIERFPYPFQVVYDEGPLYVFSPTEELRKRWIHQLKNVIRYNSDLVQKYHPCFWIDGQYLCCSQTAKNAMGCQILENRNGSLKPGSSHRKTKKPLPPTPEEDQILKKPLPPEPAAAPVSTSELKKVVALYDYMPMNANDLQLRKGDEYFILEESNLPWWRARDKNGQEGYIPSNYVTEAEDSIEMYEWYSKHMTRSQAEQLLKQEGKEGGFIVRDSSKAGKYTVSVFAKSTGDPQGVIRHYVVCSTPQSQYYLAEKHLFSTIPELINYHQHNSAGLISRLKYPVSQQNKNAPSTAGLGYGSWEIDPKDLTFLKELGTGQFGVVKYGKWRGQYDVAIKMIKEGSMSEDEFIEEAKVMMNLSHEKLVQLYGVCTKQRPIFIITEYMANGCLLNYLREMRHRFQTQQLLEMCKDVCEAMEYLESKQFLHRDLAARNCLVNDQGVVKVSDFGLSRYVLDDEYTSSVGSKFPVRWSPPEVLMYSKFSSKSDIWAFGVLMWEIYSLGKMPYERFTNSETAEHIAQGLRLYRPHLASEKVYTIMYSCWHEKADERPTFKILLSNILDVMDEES

| solubility kinetic at 24 h [1] [µg/mL] | IC50 [2] [nM] | SMILES |
| --- | --- | --- |
| < 0.05 |  | Cc1cc2cn[nH]c2cc1-c1cccc2c(N)c(C(N)=O)nnc12 |
| 5.2 (≈ 15.5 µM) | 11.6 | Cc1cc2cn[nH]c2cc1-c1ccc(F)c2c(N)c(C(N)=O)cnc12 |

Reference: ChEMBL document CHEMBL4334447, “Discovery of 4-Aminoquinoline-3-carboxamide Derivatives as Potent Reversible Bruton's Tyrosine Kinase Inhibitors for the Treatment of Rheumatoid Arthritis” (J Med Chem, 2019)
